Measurements as given in ChEMBL document CHEMBL1148955, “Chemical constituents from the Colombian medicinal plant Maytenus laevis” (2004).
Active and inactive are the calls of the source. No cut-off for these calls is given here.

How the values were obtained:
[1] = tested on: PBMC; assay: Induction of IL12 production in human PBMC at 1 ug/ml after 48 hrs by ELISA; assay type: functional
Summary of the method: (§1)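 PBMCs were isolated from heparinized venous blood by Ficoll-Hypaque density gradient centrifugation. Cells were cultured at 1 × 10^6/mL in RPMI 1640 with 10% fetal calf serum, with or without compound at 1 or 10 µg/mL, for 48 h at 37 °C. Cytokines in the culture supernatants were measured by commercial ELISA kits.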

[2] = tested on: PBMC; assay: Induction of IFN-gamma production in human PBMC at 10 ug/ml after 48 hrs by ELISA; assay type: functional, cell-based; summary of the method: as §1
[3] = tested on: PBMC; assay: Induction of IL4 production in human PBMC at 10 ug/ml after 48 hrs by ELISA; assay type: functional, cell-based; summary of the method: as §1
[4] = tested on: PBMC; assay: Induction of IL4 production in human PBMC at 1 ug/ml after 48 hrs by ELISA; assay type: functional, cell-based; summary of the method: as §1
[5] = tested on: PBMC; assay: Induction of IL12 production in human PBMC at 10 ug/ml after 48 hrs by ELISA; assay type: functional; summary of the method: as §1
[6] = tested on: PBMC; assay: Induction of IFN-gamma production in human PBMC at 1 ug/ml after 48 hrs by ELISA; assay type: functional, cell-based; summary of the method: as §1
[7] = tested on: PBMC; assay: Induction of IL10 production in human PBMC at 10 ug/ml after 48 hrs by ELISA; assay type: functional, cell-based; summary of the method: as §1
[8] = tested on: PBMC; assay: Induction of IL6 production in human PBMC at 1 ug/ml after 48 hrs by ELISA; assay type: functional; summary of the method: as §1
[9] = tested on: PBMC; assay: Induction of IL6 production in human PBMC at 10 ug/ml after 48 hrs by ELISA; assay type: functional; summary of the method: as §1
[10] = tested on: PBMC; assay: Induction of TNFalpha production in human PBMC at 10 ug/ml after 48 hrs by ELISA; assay type: functional; summary of the method: as §1
[11] = tested on: PBMC; assay: Induction of TNFalpha production in human PBMC at 1 ug/ml after 48 hrs by ELISA; assay type: functional; summary of the method: as §1
[12] = tested on: PBMC; assay: Induction of IL10 production in human PBMC at 1 ug/ml after 48 hrs by ELISA; assay type: functional, cell-based; summary of the method: as §1

| SMILES | Activity [1] | Activity [2] | Activity [3] | Activity [4] | Activity [5] | Activity [6] | Activity [7] | Activity [8] | Activity [9] | Activity [10] | Activity [11] | Activity [12] |
| --- | --- | --- | --- | --- | --- | --- | --- | --- | --- | --- | --- | --- |
| CC1(C)[C@H](O)CC[C@]2(C)[C@H]3CC=C4[C@@H]5C[C@](C)(C(=O)O)C[C@H](O)[C@]5(C)CC[C@@]4(C)[C@]3(C)CC[C@@H]12 [TRIPTOCALLIC ACID D] | <7.8 pg/mL | inactive | inactive | inactive | <7.8 pg/mL | inactive | inactive | 793.2 pg/mL | <7.8 pg/mL | <7.8 pg/mL | <7.8 pg/mL | inactive |
| C[C@H]1C(=O)CC[C@@H]2[C@]1(C)CC[C@H]1[C@@]2(C)CC[C@@]2(C)[C@@H]3CC(C)(C)CC[C@]3(CO)CC[C@]12C [CANOPHYLLOL] | 47.3 pg/mL | inactive | inactive | inactive | 104.3 pg/mL | inactive | inactive | 2579.3 pg/mL | 2579.2 pg/mL | 322.9 pg/mL | 132.5 pg/mL | inactive |
| COc1cc(C(=O)O[C@@H]2C[C@](C)(O)[C@H]3[C@H](O[C@@H]4O[C@H](CO)[C@@H](O)[C@H](O)[C@H]4O)OC=C[C@H]32)ccc1O | <7.8 pg/mL | inactive | inactive | inactive | <7.8 pg/mL | inactive | inactive | <7.8 pg/mL | <7.8 pg/mL | <7.8 pg/mL | <7.8 pg/mL | inactive |
| CC(=O)OC[C@]12[C@H](OC(C)=O)[C@H](OC(C)=O)[C@@H]3[C@@H](OC(=O)c4ccccc4)[C@@]14O[C@@]3(C)COC(=O)c1cccnc1C(C)C(C)C(=O)O[C@@H]([C@H](OC(C)=O)[C@@H]2OC(=O)c1ccccc1)[C@]4(C)O (stereo not given in full) | 17.3 pg/mL | inactive | inactive | inactive | <7.8 pg/mL | inactive | inactive | 463 pg/mL | 260.8 pg/mL | <7.8 pg/mL | 26.7 pg/mL | inactive |
| COc1ccc([C@H]2Oc3cc(O)cc(O)c3C[C@H]2O)cc1OC | <7.8 pg/mL | inactive | inactive | inactive | <7.8 pg/mL | inactive | inactive | 473.4 pg/mL | 198.6 pg/mL | <7.8 pg/mL | <7.8 pg/mL | inactive |
| COc1c(O)cc([C@H]2Oc3cc(O)cc(O)c3C(=O)[C@H]2O)cc1O | <7.8 pg/mL | inactive | inactive | inactive | <7.8 pg/mL | inactive | inactive | 279.4 pg/mL | 470.4 pg/mL | <7.8 pg/mL | <7.8 pg/mL | inactive |
| C[C@@H]1O[C@@H](O[C@@H]2[C@@H](O)[C@H](OCCc3ccc(O)c(O)c3)O[C@H](COC(=O)/C=C/c3ccc(O)c(O)c3)[C@H]2O)[C@H](O)[C@H](O)[C@H]1O [ISOACTEOSIDE] | <7.8 pg/mL | inactive | inactive | inactive | <7.8 pg/mL | inactive | inactive | 101.5 pg/mL | 175.5 pg/mL | <7.8 pg/mL | <7.8 pg/mL | inactive |
| COc1c(O)cc([C@H]2Oc3cc(O)cc(O)c3C[C@H]2O)cc1O | <7.8 pg/mL | inactive | inactive | inactive | <7.8 pg/mL | inactive | inactive | <7.8 pg/mL | 662.9 pg/mL | <7.8 pg/mL | <7.8 pg/mL | inactive |
| C[C@@H]1[C@H]2C3=CC[C@@H]4[C@@]5(C)CC[C@@H](O)C(C)(C)[C@@H]5CC[C@@]4(C)[C@]3(C)CC[C@@]2(C)[C@@H](O)C[C@H]1C(=O)O [TRIPTOCALLIC ACID A] | <7.8 pg/mL | inactive | inactive | inactive | <7.8 pg/mL | inactive | inactive | 705.7 pg/mL | 10.6 pg/mL | <7.8 pg/mL | <7.8 pg/mL | inactive |
| CC1(C)[C@@H](O)CC[C@]2(C)[C@H]3CC=C4[C@H]5C[C@](C)(C(=O)O)CC[C@]5(C)CC[C@@]4(C)[C@]3(C)CC[C@@H]12 [EPIKATONIC ACID] | <7.8 pg/mL | inactive | inactive | inactive | <7.8 pg/mL | inactive | inactive | 16.2 pg/mL | 22.9 pg/mL | <7.8 pg/mL | <7.8 pg/mL | inactive |
